One block for each compound: values may come before it. Activity calls are given as the source filed them. The calls are words filed in the database; no cut-off is given here.
Tests used:
[1] = Solubility of the compound in water; format: physicochemical; settings: buffer
Huh-7 [2] = assay: Antiproliferative activity against human HuH7 cells harboring p53 Y220C mutant after 72 hrs by CellTiter-Glo assay; format: functional, cell-based; settings: Huh-7, 72 h
In short: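 Cells were exposed to compound for 72 h and viability read by CellTiter-Fluor or CellTiter-Glo 2.0. Quadruplicate technical replicates, normalized to blank (viability = 1) and no-cell (viability = 0) controls. Confirmed in at least 2 independent biological replicates. IC50 derived from the dose-response data.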

Huh-7 [3] = assay: Antiproliferative activity against p53 Y220C mutant knockout human HuH7 cells up to 120 uM after 72 hrs by CellTiter-Glo assay; format: functional, cell-based
[4] = system: Cellular tumor antigen p53 (Homo sapiens), P04637 [Y220C]; assay: Binding affinity to p53 Y220C mutant (unknown origin) assessed as change in melting temperature
[5] = biological target: T1, Cellular tumor antigen p53 (Homo sapiens, UniProt P04637, Y220C); assay: Binding affinity to p53 Y220C mutant (unknown origin)
[6] = system: Cellular tumor antigen p53 (Homo sapiens), P04637 [Y220C]; assay: Binding affinity to p53 Y220C mutant (unknown origin) assessed as change in melting temperature at 1 mM
[7] = biological target: T1, Cellular tumor antigen p53; assay: Binding affinity to N-terminal His6-tagged p53 DNA binding domain Y220C mutant (94 to 312 residues) (unknown origin) expressed in Escherichia coli C41 by ITC
[8] = system: Cellular tumor antigen p53 (Homo sapiens), P04637 [Y220C]; assay: Binding affinity to p53 Y220C mutant (unknown origin) assessed as change in melting temperature at 250 uM

- solubility [1]: Insoluble
Structure (SMILES): CNC(=O)c1cc(I)c(-n2cccc2)c(I)c1O

- IC50 (Huh-7 [2]): 150 µM
Structure (SMILES): CCCSc1cc(C(=O)O)c(O)c(I)c1-n1cccc1

- solubility [1]: Insoluble
Structure (SMILES): CCN(CC)c1nc2c(C(=O)OC)c(O)c(I)c(-n3cccc3)c2s1

Structure (SMILES): CCN(CC)c1nc2c(C(=O)O)c(O)c(I)c(-n3cccc3)c2s1
- Activity (Huh-7 [3]): inactive

- ΔTm [4]: 4 °C
Structure (SMILES): CCN(CC)C1CCN(Cc2cc(C#CCNc3ccccc3)cc(I)c2O)CC1

- Kd [5]: 820 µM
- ΔTm [6]: 0.6 °C
- solubility [1]: Soluble
Structure (SMILES): O=C(O)c1cc(I)cc(I)c1O

- solubility [1]: Insoluble
Structure (SMILES): CN(C)CCNC(=O)c1cc(I)c(-n2cccc2)c(I)c1O

- solubility [1]: Insoluble
Structure (SMILES): COC(=O)c1cc(I)c(-n2cccc2)c(I)c1O

- Kd [7]: 21 µM
- ΔTm [8]: 1.8 °C
- Kd [5]: 21 µM
- solubility [1]: Soluble
Structure (SMILES): O=C(O)c1cc(I)c(-n2cccc2)c(I)c1O
